Assay results: ChEMBL document CHEMBL1122124, “Synthesis and immunoadjuvant activities of 2-acetamido-5-O-acetyl-6-O-acyl-2-deoxy-3-O-[(R)-2-propionyl-L-alanyl-D- isoglutamine]-D-glucofuranoses as potential prodrug forms of 6-O-Acyl Derivatives of N-acetylmuramyl dipeptide” (1982)

What was measured:
Format in all cases: functional
Mus musculus [1] = species: Mus musculus; test: Tested for antibody response in mice injected with various Hepatitis B Vaccine at 50 ug/dose in experiment 1
Method in brief: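 Female 5-week-old ICR mice, groups of 20, injected subcutaneously with 0.5 mL holding 1.25 μg aqueous hepatitis B vaccine (plasma-derived) mixed with 50 μg analogue in PBS (pH 7.5). Controls were aqueous vaccine alone and alum-adsorbed vaccine at 1.25 μg. Mice bled from vena cava at 6 weeks. Anti-HBs measured by radioimmunoassay; geometric mean titer reported as reciprocal serum dilution, plus responder count.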

Mus musculus [2] = species: Mus musculus; test: Tested for antibody response of mice injected with Bovine serum Albumin(BSA) at 5 ug/dose in experiment 1
Mus musculus [3] = species: Mus musculus; test: Tested for antibody response of mice injected with Bovine serum Albumin(BSA) at 5 ug/dose in experiment 5
Method in brief: (§1)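 Female ICR/Ha mice, 5–6 weeks old, groups of six, given one subcutaneous injection between the shoulders of 0.25 mL PBS containing 100 μg BSA monomer plus analogue (dissolved or sonicated). Boosted at day 21 with 100 μg BSA alone, bled at day 31. Anti-BSA passive hemagglutination was run on sheep-RBC-adsorbed sera with twofold dilutions on BSA-coated sheep cells. Result is the group geometric mean reciprocal titer.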

Mus musculus [4] = species: Mus musculus; test: Tested for antibody response of mice injected with Bovine serum Albumin(BSA) at 50 ug/dose in experiment 1; method in brief: as §1
Mus musculus [5] = species: Mus musculus; test: Tested for antibody response of mice injected with Bovine serum Albumin(BSA) at 50 ug/dose in experiment 5
Mus musculus [6] = species: Mus musculus; test: Tested for antibody response of mice injected with Bovine serum Albumin(BSA) at 5 ug/dose in experiment 6; method in brief: as §1
Mus musculus [7] = species: Mus musculus; test: Tested for antibody response of mice injected with Bovine serum Albumin(BSA) at 50 ug/dose in experiment 6
Mus musculus [8] = species: Mus musculus; test: Tested for antibody response of mice injected with Bovine serum Albumin(BSA) at 50 ug/dose in experiment 2; method in brief: as §1
Mus musculus [9] = species: Mus musculus; test: Tested for antibody response of mice injected with Bovine serum Albumin(BSA) at 50 ug/dose in experiment 3; method in brief: as §1
Mus musculus [10] = species: Mus musculus; test: Tested for antibody response of mice injected with Bovine serum Albumin(BSA) at 50 ug/dose in experiment 4

Structure (SMILES)	Geometric mean (Mus musculus [1])	Geometric mean (Mus musculus [2])	Geometric mean (Mus musculus [3])	Geometric mean (Mus musculus [4])	Geometric mean (Mus musculus [5])	Geometric mean (Mus musculus [6])	Geometric mean (Mus musculus [7])	Geometric mean (Mus musculus [8])	Geometric mean (Mus musculus [9])	Geometric mean (Mus musculus [10])
CCCCCCCCCCCCCCCCCC(=O)OCC(OC(C)=O)C1OC(O)C(NC(C)=O)C1OC(C)C(=O)N[C@@H](C)C(=O)NC(CCC(=O)O)C(N)=O (stereo not given in full)	69.6	28.12	107.76	1408.52	215.51					
COC1OC(C(O)CO)C(OC(C)C(=O)N[C@@H](C)C(=O)NC(CCC(=O)O)C(N)=O)C1NC(C)=O (stereo not given in full)		10.7		10.7						
CCCCCCCCCCCCCCCCCC(=O)NCC1OC(O)C(NC(C)=O)C(O[C@H](C)C(=O)N[C@@H](C)C(=O)NC(CCC(=O)O)C(N)=O)C1O (stereo not given in full)		<3		<3						
CC(=O)NCC1OC(O)C(NC(C)=O)C(O[C@H](C)C(=O)N[C@@H](C)C(=O)NC(CCC(=O)O)C(N)=O)C1O (stereo not given in full)		6.17		7.78						
CC(=O)NC1C(O)OC(COC(C)=O)C(OC(C)=O)C1O[C@H](C)C(=O)N[C@@H](C)C(=O)NC(CCC(=O)O)C(N)=O (stereo not given in full)		4.36		384						
CCCCCCCCCCCCCCCCCCCCCC(=O)OC(C)(C)C(=O)OCC1OC(O)C(NC(C)=O)C(O[C@H](C)C(=O)N[C@@H](C)C(=O)NC(CCC(=O)O)C(N)=O)C1O (stereo not given in full)		431		768		823.12	716.57			
CCCCCCCCCCCCCCCCCCCCCC(=O)OC(C)(C)C(=O)OCC(OC(C)=O)C1OC(O)C(NC(C)=O)C1OC(C)C(=O)N[C@@H](C)C(=O)NC(CCC(=O)O)C(N)=O (stereo not given in full)	303.6	543.06		215.51						
CCCCCCCCCCCCCCCCCC(=O)OCC1OC(O)C(NC(C)=O)C(O[C@H](C)C(=O)N[C@@H](C)C(=O)NC(CCC(=O)O)C(N)=O)C1O (stereo not given in full)		271.53		995.97						
CC(=O)NC1C(O)OC(C(COC(C)=O)OC(C)=O)C1OC(C)C(=O)N[C@@H](C)C(=O)NC(CCC(=O)O)C(N)=O (stereo not given in full)	38.1	31.12		271.53		13.08	113.49			
CC(=O)N[C@H]1C(O)O[C@H](CO)[C@@H](O)[C@@H]1O[C@H](C)C(=O)N[C@@H](C)C(=O)N[C@H](CCC(=O)O)C(N)=O (stereo not given in full) [MURAMYL DIPEPTIDE]		28.12	<3	592.21	28.26		179.14	215.51	241.9	1536
